Results: ChEMBL document CHEMBL4014341, “Discovery of a Human Neuromedin U Receptor 1-Selective Hexapeptide Agonist with Enhanced Serum Stability” (J Med Chem, 2017)
Peptide text beside a SMILES is read from it.

Biological target: T1, Neuromedin-U receptor 1 (Homo sapiens, UniProt Q9HB89)
T1 sequence (Q9HB89 whole entry): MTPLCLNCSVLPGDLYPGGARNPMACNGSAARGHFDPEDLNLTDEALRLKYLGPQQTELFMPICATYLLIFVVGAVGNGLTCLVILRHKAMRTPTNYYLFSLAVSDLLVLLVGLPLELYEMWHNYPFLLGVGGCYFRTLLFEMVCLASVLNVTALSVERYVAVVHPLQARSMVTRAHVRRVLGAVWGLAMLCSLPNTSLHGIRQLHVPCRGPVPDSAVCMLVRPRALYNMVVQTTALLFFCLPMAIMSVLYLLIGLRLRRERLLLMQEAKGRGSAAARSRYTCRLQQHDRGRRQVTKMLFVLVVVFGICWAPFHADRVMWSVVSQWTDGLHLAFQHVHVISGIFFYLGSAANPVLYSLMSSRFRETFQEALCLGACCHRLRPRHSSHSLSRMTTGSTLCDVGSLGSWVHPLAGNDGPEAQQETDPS
Assay: Agonist activity at human NMUR1 expressed in CHO cells assessed as induction of Ca2+ flux after 18 hrs by Fluo-4 AM dye based FLIPR assay
Assay type: functional, cell-based
Outline: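 CHO cells stably expressing human NMUR1 or NMUR2 were seeded at 2.0 × 10^4/well. After 18 h they were loaded 40 min with 4 μM Fluo-4 AM in HBSS/10 mM HEPES/2.5 mM probenecid pH 7.4 with 1% FCS, then washed. Peptides in buffer with 0.05% BSA/0.001% Triton X-100 were tested at 10−12−10−6 M in triplicate. Calcium flux was read by FLIPR from the maximal value, and EC50 was obtained by curve fitting.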

Compound: CC(C)C[C@H](NC(=O)[C@H](Cc1ccccc1)NC(=O)[C@H](Cc1ccc(O)cc1)NC(=O)CNC(=O)[C@H](CCCNC(=N)N)NC(=O)[C@H](CO)NC(=O)[C@H](CCC(N)=O)NC(=O)[C@H](CO)NC(=O)[C@H](C)NC(=O)[C@H](Cc1ccccc1)NC(=O)[C@@H]1CCCN1C(=O)[C@H](CO)NC(=O)[C@H](CCC(N)=O)NC(=O)[C@H](Cc1ccccc1)NC(=O)[C@H](CCC(=O)O)NC(=O)[C@H](CCC(=O)O)NC(=O)[C@H](CC(=O)O)NC(=O)[C@@H](NC(=O)[C@H](CCCNC(=N)N)NC(=O)[C@@H](N)Cc1ccccc1)C(C)C)C(=O)N[C@@H](Cc1ccccc1)C(=O)N[C@@H](CCCNC(=N)N)C(=O)N1CCC[C@H]1C(=O)N[C@@H](CCCNC(=N)N)C(=O)N[C@@H](CC(N)=O)C(N)=O (H-FRVDEEFQSPFASQSRGYFLFRPRN-NH2)
- EC50: 0.17 nM
